Most compounds without a hit are left out; they make up all but 1.5% or so of the library.
Apaf-1 inh – human Apaf-1 inhibition. reconstituted apoptosome caspase-3 activity, DEVD-Rh110 fluorescence. AID 489030. actives 0.71% (n = 330,000). inhibition, % at 20 µM; active = inhibition of at least 40% at 20 µM
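System: reconstituted apoptosome with Apaf-1, cytochrome c, caspase-9, procaspase-3, dATP; Signal: Rh110 fluorescence intensity; Schedule: 30 min compound preincubation, 50 min activation, room temperature; Reagent: cytochrome c trigger plus (Z-DEVD)2-Rh110 caspase-3 substrate.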
UBC13 inh – blocks human UBC13 polyubiquitin chain formation; TR-FRET; inhibition, % at 20 µM; actives 0.47% (n = 330,000); AID 485273; in the data active = inhibition above about 45%, passing the limit was not always enough; inconclusive = no clear call, values can overlap the other calls
Target sequence (P61088 whole entry, looked up): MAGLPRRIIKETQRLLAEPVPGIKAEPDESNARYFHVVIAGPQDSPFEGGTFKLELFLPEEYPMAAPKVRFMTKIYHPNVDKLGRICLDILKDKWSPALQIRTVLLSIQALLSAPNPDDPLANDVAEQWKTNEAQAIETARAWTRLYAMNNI
UCH37 DUB inh – blocks the human deubiquitinase UCH37; Q9Y5K5; purified proteasome/UCH37, Ub-AMC cleavage fluorescence; inhibition, % (concentration not given with the values); actives 0.33% (n = 330,000); AID 588478;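 active = mean inhibition over replicate wells above about 20%, limit read from the data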
Target sequence (Q9Y5K5 whole entry, looked up): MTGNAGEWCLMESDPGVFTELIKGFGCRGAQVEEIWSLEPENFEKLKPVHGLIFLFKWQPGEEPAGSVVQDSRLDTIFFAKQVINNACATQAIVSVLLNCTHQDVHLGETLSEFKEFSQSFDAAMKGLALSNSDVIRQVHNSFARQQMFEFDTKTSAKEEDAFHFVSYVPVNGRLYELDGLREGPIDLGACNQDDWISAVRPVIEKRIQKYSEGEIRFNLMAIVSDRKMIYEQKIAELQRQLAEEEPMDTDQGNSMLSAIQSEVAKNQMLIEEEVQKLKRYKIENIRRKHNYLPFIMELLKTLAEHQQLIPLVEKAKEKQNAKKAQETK
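Schedule: 30 min plus 25 min, room temperature / Material: human UCH37 within purified proteasomes / Technique: AMC fluorescence intensity at 355/460 nm / Buffer or medium: pH 7.4 Tris-HCl (50 mM) with ovalbumin, ATP-MgCl2, DTT / Controls: wells without proteasome as full block, compound-free enzyme plus substrate as uninhibited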
PREPL inh – inhibitors of human prolyl oligopeptidase-like enzyme PREPL; inhibition, % at 5.96 µM; recombinant PREPL, fluorescence polarization activity-based probe; actives 0.68% (n = 320,000); in the data active = inhibition above about 43%
Casp3 UBC13 ctr – caspase-3 inhibition (UBC13 counter-screen); actives 4% (n = 1,400); Recombinant caspase-3, Caspase-Glo 3/7 luminescence, 60 min; shares compounds with UBC13 inh; inhibition, % at 20 µM;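 active = mean inhibition across replicates above about 26%, limit read from the data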
Target sequence (P42574 whole entry, looked up): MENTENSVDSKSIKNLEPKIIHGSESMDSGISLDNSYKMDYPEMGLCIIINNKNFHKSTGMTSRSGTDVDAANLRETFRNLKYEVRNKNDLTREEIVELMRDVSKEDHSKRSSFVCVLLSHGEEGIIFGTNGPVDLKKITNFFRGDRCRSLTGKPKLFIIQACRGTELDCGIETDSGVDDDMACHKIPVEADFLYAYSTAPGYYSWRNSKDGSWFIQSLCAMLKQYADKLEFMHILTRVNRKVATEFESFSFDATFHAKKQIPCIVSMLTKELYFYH
UBC13 confirm – confirmation of human UBC13 polyubiquitin inhibitors. shares compounds with UBC13 inh. AID 488859. actives 68% (n = 1,400). UBC13 polyubiquitination, TR-FRET, biochemical. inhibition, % at 10 µM; in the data active = inhibition above about 45%; inconclusive = no clear call, values can overlap the other calls
Of the large screens only hits and unclear results are named; the others gave an inactive call (follow-up assays come after a bar, where shown).

CCn1c(=O)c2cc(C(=O)NCCN(C)C)sc2c2ccccc21	UBC13 inh 46.0 | Casp3 UBC13 ctr inactive | UBC13 confirm inactive
Cc1c(C)n(Cc2ccccc2)c2ncnc(N)c12	UBC13 inh 58.9 | Casp3 UBC13 ctr inactive | UBC13 confirm 61.1
NC(=S)NN=Cc1ccccc1O	none (no result: Apaf-1 inh, UBC13 inh, PREPL inh)
O=C1Cc2ccccc2Sc2ccc(O)cc21	UBC13 inh 51 | Casp3 UBC13 ctr inactive | UBC13 confirm inactive
c1ccc(CCCCN2C(Nc3ccccc3)=NC[C@@H]2Cc2ccccc2)cc1	UBC13 inh 49 | Casp3 UBC13 ctr inactive | UBC13 confirm inactive
CCN(CC)c1nc(N)c(C#N)c(CC#N)c1C#N	none
CCN(CC)CCNC(=O)c1cc2c(=O)n(CC)c3ccccc3c2s1	UBC13 inh 57.4 | Casp3 UBC13 ctr inactive | UBC13 confirm 61.9
CC1(C)Cc2c(sc(NC(=O)C(=O)NCCCN3CCOCC3)c2C(N)=O)CO1	UBC13 inh 83 | Casp3 UBC13 ctr inactive | UBC13 confirm 106
FC(F)(F)c1cc(CCN2CCNC[C@H]2Cc2cccc3ccccc23)cc(C(F)(F)F)c1	Apaf-1 inh 72.4, UBC13 inh 96.1 (no result: UCH37 DUB inh) | Casp3 UBC13 ctr inactive | UBC13 confirm 98.2
Cc1ccc2nc(N(CCCN(C)C)C(=O)c3ccc4c(c3)CCCC4)sc2c1	UBC13 inh 66 | Casp3 UBC13 ctr inactive | UBC13 confirm 69
CCCCc1ccc(/C=C(\C#N)C(N)=S)s1	UBC13 inh 52.8 (no result: PREPL inh) | Casp3 UBC13 ctr inactive | UBC13 confirm 58.6
ON=Cc1cn(-c2ccccc2)nc1-c1ccccc1	none (no result: Apaf-1 inh, UBC13 inh, PREPL inh)
Cc1ccc(-c2nnc(Nc3ccc4c(c3)OCO4)c3ccccc23)cc1S(=O)(=O)NCCO	none
NC(=O)NN=Cc1coc2ccc(O)cc2c1=O	none (no result: Apaf-1 inh, UBC13 inh, PREPL inh)
COCCCNC(=O)Cn1c(=O)n(CC(=O)NCCc2ccc(OC)c(OC)c2)c(=O)c2sccc21	none
C#CCOCCOCCOCCNc1nc(N2CCN(C(=O)CCCCCCCCCCNC(=O)[C@H](CO)n3cc(CCCSC)nn3)CC2)nc(N2CCN(C(=O)CCCCCCCCCCNC(=O)[C@H](CCCN=C(N)N)n3cc(C[C@@H](C)CC)nn3)CC2)n1	Apaf-1 inh 45, UBC13 inh 122 (no result: UCH37 DUB inh) | Casp3 UBC13 ctr inactive | UBC13 confirm 121
CC1CCCCN1CCNC(=O)c1ccc2c(=O)n(Cc3ccc(Cl)cc3)c(=S)[nH]c2c1 (stereo not drawn)	UBC13 inh 49.2 | Casp3 UBC13 ctr inactive | UBC13 confirm 61.3
COC(=O)C1=C(C)N(Cc2ccccc2)C(=NCc2cccc(Cl)c2)N[C@H]1c1cccc(F)c1	Apaf-1 inh 67, UBC13 inh 72 | Casp3 UBC13 ctr inactive | UBC13 confirm 86
CCCCNC(=O)CN1C(=O)NC2(CCOc3ccccc32)C1=O (stereo not drawn)	none
COc1cc(-c2nc(C(=O)NC3CCN(Cc4ccccc4)CC3)cc3c2[nH]c2ccccc23)cc(OC)c1OC	Apaf-1 inh 41, UBC13 inh 56 | Casp3 UBC13 ctr inactive | UBC13 confirm 49
CCC[C@H](CN[C@@H](CNC)[C@H](C)CC)NCCc1cc(C(F)(F)F)cc(C(F)(F)F)c1	UBC13 inh 85.5 | Casp3 UBC13 ctr inactive | UBC13 confirm 73.1
NC(=S)N=Nc1c(O)[nH]c2ccccc12	UBC13 inh 63 | Casp3 UBC13 ctr inactive | UBC13 confirm 80
O=C(NC(Cc1c[nH]c2ccccc12)C(=O)NN=Cc1ccc(Cl)cc1)c1cccs1 (stereo not drawn)	none (no result: Apaf-1 inh, UBC13 inh, PREPL inh)
COc1cc(C=NOCC(=O)NC23CC4CC(CC(C4)C2)C3)ccc1OCc1ccccc1	none (no result: Apaf-1 inh, UBC13 inh, PREPL inh)
CCOC(=O)c1cnc(-n2nc(C)cc2C)nc1NC	none
CC(C)Cn1cc(C(=O)NCCCN2CCC(C)CC2)c2c3ccccc3n(C)c2c1=O	UBC13 inh 75.7 | Casp3 UBC13 ctr inactive | UBC13 confirm 50.3
NC(=O)C1CCN(c2ccc3c(c2)S(=O)(=O)c2ccccc2C3=O)CC1	none
Fc1ccc(C=NNc2nn[nH]n2)cc1	none (no result: Apaf-1 inh, UBC13 inh, PREPL inh)
COC(=O)C1CC(=NNS(=O)(=O)c2ccc(C)cc2)c2ccccc2C1 (stereo not drawn)	none (no result: Apaf-1 inh, UBC13 inh, PREPL inh)
CC(C)=CCC/C(C)=C/CC/C(C)=C/CC/C(C)=C/CC1=C(C)C(=O)c2ccccc2C1=O	none
COc1cc2c(cc1OC)[C@@H](Cc1ccc(OCCC#N)cc1)N(C)CC2	none
Cc1ccc(OCC(=O)Nc2ccc(N3CCN(C(=O)c4ccc(C)cc4)CC3)cc2)cc1	none
COc1ccc(-c2cc3ccccc3oc2=O)cc1NC(=S)NC(=O)c1ccc2c(c1)OCCO2	UBC13 inh 49 | Casp3 UBC13 ctr inactive | UBC13 confirm 46
Cc1cccc(N2CCN(c3ccc4cc(S(=O)(=O)N5CCCCC5)ccc4n3)CC2)c1C	UBC13 inh 52 | Casp3 UBC13 ctr inactive | UBC13 confirm inconclusive
COc1cc2c3nnc(-c4ccc(F)cc4)c-3cn(Cc3ccc(C)cc3)c2cc1OC	UBC13 inh 49 | Casp3 UBC13 ctr inactive | UBC13 confirm inactive
COc1ccccc1CNC(=O)c1ccc2c(=O)n(CCCN3CCCC3=O)c(=S)[nH]c2c1	UBC13 inh 46 | Casp3 UBC13 ctr inactive | UBC13 confirm inactive
O=C(O)c1cc2c(ccc3ccccc32)o1	none
Cc1nn(-c2cccc(Cl)c2)c(Cl)c1C=NNC(=O)c1cccnc1	none (no result: Apaf-1 inh, UBC13 inh, PREPL inh)
O=C(C[n+]1cc(-c2ccc(Cl)cc2)n2c1CCCCC2)c1ccccc1	none
CN(C)CCCNc1nc2sc3c(c2c(=O)n1CCc1ccccc1)CCCCC3	UBC13 inh 49, PREPL inh 68 | Casp3 UBC13 ctr inactive | UBC13 confirm 73
CC(CC(=O)NCc1ccc(Cl)cc1)=NNC(=O)COc1ccc(C)cc1Br	none (no result: Apaf-1 inh, UBC13 inh, PREPL inh)
COc1cc(C=NNc2nc3ccccc3[nH]2)cc(OC)c1O	none (no result: Apaf-1 inh, UBC13 inh, PREPL inh)
CCCCN1C(=N)N([C@@H](C)CN2CCC[C@H]2CN2C(N)=NC[C@H]2C(C)C)C[C@H]1[C@H](C)CC	none
CCOC(=O)C(=NNc1ccccc1Cl)N(C)C1CCCCC1	none (no result: Apaf-1 inh, UBC13 inh, PREPL inh)
CC(=O)N1CCN(c2ccccc2NC(=O)COc2ccc(Cl)cc2Cl)CC1	none
NCCCC[C@@H](C(=O)N1CCNCC1)n1cc(CN)nn1	UBC13 inh 59.8 | Casp3 UBC13 ctr inactive | UBC13 confirm 46.6
COc1ccc(CCN(C)C(=O)c2ccc(COc3ccccc3)o2)cc1OC	Apaf-1 inh 66.3, UBC13 inh 46.0 | Casp3 UBC13 ctr inactive | UBC13 confirm 82.1
CCN(CC)S(=O)(=O)c1ccc(C(=O)NNC(=O)C2CCN(S(=O)(=O)c3ccc(Cl)cc3)CC2)cc1	UBC13 inh 77.7 | Casp3 UBC13 ctr inactive | UBC13 confirm 77.0
CC(C)Cn1cc(C(=O)NC2CCN(Cc3ccccc3)CC2)c2c3ccccc3n(C)c2c1=O	UBC13 inh 68.3 (no result: UCH37 DUB inh) | Casp3 UBC13 ctr inactive | UBC13 confirm inactive
CNC(=S)NN=Cc1cn(CCOc2cccc(OC)c2)c2ccccc12	none (no result: Apaf-1 inh, UBC13 inh, PREPL inh)
CC1CCc2[nH]c3ccc(C(=O)O)cc3c2C1 (stereo not drawn)	none
CC[C@H](CO)Nc1nc(Nc2cccc(Cl)c2)c2ncn(C(C)C)c2n1	UBC13 inh 76.7 | Casp3 UBC13 ctr inactive | UBC13 confirm 66.6
CCN1C(=O)c2cccc3c(NC(=O)c4ccc(S(=O)(=O)N5CCOCC5)cc4)ccc1c23	UBC13 inh 69.7 | Casp3 UBC13 ctr inactive | UBC13 confirm 83.1
O=C(NC(=S)Nc1cccc2cnccc12)c1ccccc1	none
CCN(CC)CCNC(=O)c1cc2c(s1)-c1ccccc1SC2	UBC13 inh 50.5 | Casp3 UBC13 ctr inactive | UBC13 confirm 53.4
